Published values pooled from the literature.
Compare with care: the assays were run in different laboratories.
Target: RAC-alpha serine/threonine-protein kinase (AKT1, Homo sapiens, UniProt P31749)

| Structure (SMILES) | test | conditions | remaining binding [%] |
| --- | --- | --- | --- |
| COc1cnc(Nc2cccc(S(N)(=O)=O)c2)nc1N1CCN(c2ccccc2)CC1 | binding, competition with immobilised ligand | 1 µM | 100 |
| COc1ccnn2ncc(-c3ccnc(N(C)C)n3)c12 | binding | 1 µM | 100 |
| COc1ncc2cc3ccccc3nc2c1C#N | cell-free assay, competition with immobilised ligand | 5 µM | 92 |
| C[C@@H](c1ccc(-n2cnc3c(N)ncnc32)cc1)N1CCc2nn(C)c(Cc3ccccc3)c2C1=O | binding, competition with immobilised ligand | 0.1 µM | 100 |
| CC1=C(C#N)C(c2ccc3c(c2)c(NC(=O)c2ccccc2C)nn3C)C(C#N)=C(C)N1 | cell-free assay, competition with immobilised ligand | 1 µM | 94 |
| F[C@@H]1CCN(c2nccc(-c3cnn4ncccc34)n2)C1 | binding | 1 µM | 100 |
| Cc1nc(Cc2cccc(C(F)(F)F)c2)sc1-c1ccc(C(N)=O)nc1 | cell-free assay, competition with immobilised ligand | 1 µM | 82 |
| CN(C)c1ncc(F)c(-c2cnn3ncccc23)n1 | binding | 1 µM | 100 |
| O=C(NCCCN1CCOCC1)c1ccc(Nc2nccc(-c3cc4ccccc4s3)n2)cc1 | binding, competition with immobilised ligand | 1 µM | 100 |
| O=C(NCC1CCOCC1)c1n[nH]cc1NC(=O)c1c(F)cccc1F | binding, competition with immobilised ligand | 1 µM | 95 |
| O=C(c1ccc(Nc2ncc(Cl)c(-c3ccc(Cl)s3)n2)cc1)N1CCC(N2CCCC2)CC1 | binding, competition with immobilised ligand | 1 µM | 100 |
| CNC(=O)[C@@H]1CC[C@@H](n2c(-c3ccc4cnccc4c3)nc3ccc(C(=O)NCc4cccc(C(N)=O)c4)cc32)C1 | binding, competition with immobilised ligand | 1 µM | 100 |
| O=C(c1ccc(Nc2nccc(-c3cc4ccccc4s3)n2)cc1)N1CCC(N2CCCC2)CC1 | binding, competition with immobilised ligand | 1 µM | 100 |
| O=C(NCc1ncc(C(F)(F)F)cc1Cl)c1ccc2c(c1)C1(CCS(=O)(=O)CC1)[C@@H](C1CC1)N2S(=O)(=O)c1ccc(F)cc1 | cell-free assay, competition with immobilised ligand | 1 µM | 94 |
| N[C@H]1CCN(c2nccc(-c3cnn4ncccc34)n2)C1 | binding | 1 µM | 97 |
| C[C@@H]1CN(c2ccc3ncc(-c4ccc5[nH]nc(C6CC6)c5c4)n3n2)C[C@H](C)O1 | binding, competition with immobilised ligand | 50 nM | 98 |
| CN(C)c1nccc(-c2cnn3ncccc23)n1 | binding | 1 µM | 100 |
| O=C(NCCCC1CCCCC1)c1ccc(CNC(=O)c2cnn(-c3ccccc3)c2C(F)(F)F)cc1 | cell-free assay, competition with immobilised ligand | 0.1 µM | 100 |
| CCN1CCN(Cc2ccc(C(=O)Nc3ccc(C)c(Oc4ccc5c(c4)CC(=O)N5)c3)cc2C(F)(F)F)CC1 | binding, competition with immobilised ligand | 1 µM | 94 |
| Cc1c(C(=O)O)cc(-c2ccc(C3CCNCC3)cc2)c2ccc(-c3ccc(C(F)(F)F)cc3)cc12 | binding, competition with immobilised ligand | 1 µM | 100 |
| Cc1cnn2ncc(-c3ccnc(N(C)C)n3)c2c1 | binding | 1 µM | 94 |
| CS(=O)(=O)N1CCCC(NC(=O)[C@H](CCC2CCCCC2)NC(=O)c2ccc(CNC(=O)c3cnc4ccccn34)cc2)C1 (stereo partly shown) | cell-free assay, competition with immobilised ligand | 0.1 µM | 100 |
| C[C@@H]1CCN(c2nccc(-c3cnn4ncccc34)n2)C1 | binding | 1 µM | 93 |
| O=C(Nc1cccnn1)N1CCC(=Cc2cccc(Oc3ccc(C(F)(F)F)cn3)c2)CC1 | cell-free assay, competition with immobilised ligand | 1 µM | 93 |
| C=CC(=O)N1CCC(C(=O)NCC(=O)N2CCN(c3nc(-c4cnc(N)nc4C(F)F)nc(N4CCOCC4)n3)CC2)CC1 | binding, competition with immobilised ligand | 1 µM | 94 |
